Laboratory results taken from ChEMBL document CHEMBL5230149, “Discovery of novel ketoxime ether derivatives with potent FXR agonistic activity, oral effectiveness and high liver/blood ratio” (Bioorg Med Chem, 2021).
Active and inactive are the calls of the source. The rule behind the calls is not given here.

Assays:
Bile acid receptor = target: T1, Bile acid receptor (Homo sapiens, UniProt Q96RI1); test: Agonist activity at human FXR expressed in human Huh-7 cells co-transfected with FXRE-Luc reporter plasmid assessed as receptor transactivation incubated for 16 hrs by luciferase reporter gene assay; type: cell-based
T1 sequence (Q96RI1 whole entry): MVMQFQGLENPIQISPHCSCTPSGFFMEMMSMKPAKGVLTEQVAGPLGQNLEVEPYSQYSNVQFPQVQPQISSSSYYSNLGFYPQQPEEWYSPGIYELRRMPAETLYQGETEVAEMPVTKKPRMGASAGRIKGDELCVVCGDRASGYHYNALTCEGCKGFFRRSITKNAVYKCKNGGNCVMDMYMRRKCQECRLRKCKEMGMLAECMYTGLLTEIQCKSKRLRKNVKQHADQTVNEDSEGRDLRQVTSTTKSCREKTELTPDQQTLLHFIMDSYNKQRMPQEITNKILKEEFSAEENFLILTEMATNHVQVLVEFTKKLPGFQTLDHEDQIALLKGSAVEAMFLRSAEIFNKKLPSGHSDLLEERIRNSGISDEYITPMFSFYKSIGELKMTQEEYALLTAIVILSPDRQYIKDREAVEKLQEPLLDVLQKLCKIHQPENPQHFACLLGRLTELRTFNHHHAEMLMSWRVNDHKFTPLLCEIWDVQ

[1] = Drug uptake in ICR mouse liver at 15 mg/kg, po measured after 8 hrs by LC-MS/MS analysis; type: ADME, organism-based; details: read-out: Drug uptake
In short: (§1)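 Overnight-fasted male ICR mice (n = 3 per time point) received single oral 15 mg/kg and were refed 2 h later. Blood and liver were taken at 1.5, 4 and 8 h. Serum (10 µL) was precipitated with 100 µL methanol/acetonitrile (1:1). Liver was homogenized in ten times its weight of the same solvent. Supernatants were diluted 1:1 in ACN/H₂O and analyzed by LC-MS/MS. The ratio is liver conc (ng/g) over plasma conc (ng/mL).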

[2] = Plasma concentration in ICR mouse at 15 mg/kg, po measured after 8 hrs by LC-MS/MS analysis; type: ADME, organism-based; in short: as §1
[3] = target: T2, Bile acid receptor (Mus musculus) (UniProt Q60641); test: In vivo agonist activity at FXR in C57BL/6J mouse assessed as downregulation of CYP8B1 mRNA expression in liver at 10 mg/kg, po measured after 6 hrs by qRT-PCR analysis; type: functional, organism-based
T2 sequence (whole entry): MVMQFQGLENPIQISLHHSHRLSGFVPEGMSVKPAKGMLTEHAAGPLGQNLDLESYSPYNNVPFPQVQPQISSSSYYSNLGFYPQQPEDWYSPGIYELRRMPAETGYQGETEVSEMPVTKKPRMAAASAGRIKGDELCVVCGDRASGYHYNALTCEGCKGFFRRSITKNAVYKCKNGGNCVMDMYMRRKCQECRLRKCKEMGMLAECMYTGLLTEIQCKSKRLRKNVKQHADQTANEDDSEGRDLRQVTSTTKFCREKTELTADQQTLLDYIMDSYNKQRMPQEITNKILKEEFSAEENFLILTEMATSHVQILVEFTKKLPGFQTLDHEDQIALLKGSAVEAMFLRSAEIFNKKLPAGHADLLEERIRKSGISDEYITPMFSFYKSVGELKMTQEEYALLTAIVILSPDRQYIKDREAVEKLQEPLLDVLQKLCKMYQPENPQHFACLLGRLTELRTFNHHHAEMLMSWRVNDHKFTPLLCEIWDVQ
In short: (§2)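 Male C57BL/6J mice (7–8 weeks) were fasted 3 h, then dosed orally once in 0.25% CMC-Na (wt/vol) vehicle. Sacrificed 6 h post-dose; liver snap-frozen at -80 °C. TRIzol RNA extraction and qRT-PCR with GAPDH normalization (ΔΔCt). Results are fold over vehicle group (mean ± S.E.M, n = 6).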

[4] = target: T3, TGR5 (G-protein coupled bile acid receptor 1) (Homo sapiens, UniProt Q8TDU6); test: Agonist activity at human TGR5 expressed in HEK293 cells co-transfected with CRE-Luc reporter plasmid assessed as receptor transactivation incubated for 5.5 hrs by luciferase reporter gene assay relative to OCA; type: cell-based; details: read-out: Efficacy
T3 sequence (Q8TDU6 whole entry): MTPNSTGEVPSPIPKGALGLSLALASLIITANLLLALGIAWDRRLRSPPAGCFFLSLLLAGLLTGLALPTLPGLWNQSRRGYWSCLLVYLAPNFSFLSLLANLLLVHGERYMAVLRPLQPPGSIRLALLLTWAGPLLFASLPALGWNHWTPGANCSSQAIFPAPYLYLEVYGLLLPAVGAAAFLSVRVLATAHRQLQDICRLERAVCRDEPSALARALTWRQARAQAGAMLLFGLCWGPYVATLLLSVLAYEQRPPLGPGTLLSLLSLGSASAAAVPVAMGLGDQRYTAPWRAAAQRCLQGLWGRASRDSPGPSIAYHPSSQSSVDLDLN

[5] = Plasma concentration in ICR mouse at 15 mg/kg, po measured after 1.5 hrs by LC-MS/MS analysis; type: ADME, organism-based; in short: as §1
[6] = Drug uptake in ICR mouse liver at 15 mg/kg, po measured after 1.5 hrs by LC-MS/MS analysis; type: ADME, organism-based; details: read-out: Drug uptake; in short: as §1
[7] = target: T4, G-protein coupled bile acid receptor 1 (Homo sapiens, UniProt Q8TDU6); test: Agonist activity at human TGR5 expressed in HEK293 cells co-transfected with CRE-Luc reporter plasmid assessed as receptor transactivation incubated for 5.5 hrs by luciferase reporter gene assay; type: cell-based
T4 sequence (Q8TDU6 whole entry): T3 sequence (Q8TDU6 whole entry)

[8] = target: T2, Bile acid receptor (Mus musculus); test: Agonist activity at FXR in C57BL/6J mouse hepatocytes assessed as upregulation of SHP mRNA expression incubated for 24 hrs by qRT-PCR analysis; type: cell-based; details: Hepatocyte, filed as agonist, dose 0.4-10 µM
In short: (§3)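 Hepatocytes isolated from overnight-fasted male C57BL/6J mice (8–12 weeks), allowed 4 h to adhere, then given vehicle (0.5% DMSO) or compound at 0.4, 2 and 10 μM for 24 h. TRIzol RNA extraction, then qRT-PCR with GAPDH normalization by ΔΔCt. Values are expressed as fold over vehicle (mean ± S.E.M, n = 3).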

[9] = Drug uptake in ICR mouse liver at 15 mg/kg, po measured after 4 hrs by LC-MS/MS analysis; type: ADME, organism-based; details: read-out: Drug uptake; in short: as §1
[10] = target: T2, Bile acid receptor (Mus musculus); test: In vivo agonist activity at FXR in C57BL/6J mouse assessed as fold upregulation of FGF15 mRNA expression in ileum at 10 mg/kg, po measured after 6 hrs by qRT-PCR analysis relative to control; type: functional, organism-based
In short: (§4)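 Fasting of male C57BL/6J mice (7–8 weeks) for 3 h preceded a single oral dose in 0.25% CMC-Na (wt/vol). Ileum was collected 6 h after dosing and snap-frozen. RNA was extracted with TRIzol for qRT-PCR, normalized to GAPDH (ΔΔCt). Reported as fold of vehicle group (mean ± SEM, n = 6).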

[11] = Ratio of drug uptake in ICR mouse liver to plasma at 15 mg/kg, po measured after 8 hrs by LC-MS/MS analysis; type: ADME, organism-based; in short: as §1
[12] = target: T2, Bile acid receptor (Mus musculus); test: In vivo agonist activity at FXR in C57BL/6J mouse assessed as fold upregulation of SHP mRNA expression in ileum at 10 mg/kg, po measured after 6 hrs by qRT-PCR analysis relative to control; type: functional, organism-based; in short: as §4
[13] = Plasma concentration in ICR mouse at 15 mg/kg, po measured after 4 hrs by LC-MS/MS analysis; type: ADME, organism-based; in short: as §1
[14] = target: T2, Bile acid receptor (Mus musculus); test: In vivo agonist activity at FXR in C57BL/6J mouse assessed as fold upregulation of SHP mRNA expression in liver at 10 mg/kg, po measured after 6 hrs by qRT-PCR analysis relative to control; type: functional, organism-based; in short: as §2
[15] = target: T2, Bile acid receptor (Mus musculus); test: Agonist activity at FXR in C57BL/6J mouse hepatocytes assessed as fold upregulation of SHP mRNA expression at 10 uM incubated for 24 hrs by qRT-PCR analysis relative to control; type: cell-based; details: Hepatocyte; in short: as §3
[16] = Ratio of drug uptake in ICR mouse liver to plasma at 15 mg/kg, po measured after 1.5 hrs by LC-MS/MS analysis; type: ADME, organism-based; in short: as §1
[17] = Ratio of drug uptake in ICR mouse liver to plasma at 15 mg/kg, po measured after 4 hrs by LC-MS/MS analysis; type: ADME, organism-based; in short: as §1
[18] = target: T2, Bile acid receptor (Mus musculus); test: In vivo agonist activity at FXR in C57BL/6J mouse assessed as downregulation of CYP7A1 mRNA expression in liver at 10 mg/kg, po measured after 6 hrs by qRT-PCR analysis; type: functional, organism-based; in short: as §2
[19] = target: T2, Bile acid receptor (Mus musculus); test: Agonist activity at FXR in C57BL/6J mouse hepatocytes assessed as upregulation of BSEP mRNA expression at 0.4 to 10 uM incubated for 24 hrs by qRT-PCR analysis; type: cell-based; details: Hepatocyte, filed as agonist, dose 0.4-10 µM; in short: as §3
[20] = target: T2, Bile acid receptor (Mus musculus); test: In vivo agonist activity at FXR in C57BL/6J mouse assessed as downregulation of CYP7A1 mRNA expression in liver at 30 mg/kg, po measured after 6 hrs by qRT-PCR analysis; type: functional, organism-based
In short: (§5)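 Male C57BL/6J mice (7–8 weeks) fasted 3 h, then given a single oral dose; vehicle 0.25% CMC-Na (wt/vol). Killed 6 h post-dose; liver snap-frozen, stored at -80 °C. TRIzol RNA extraction, qRT-PCR, normalised to GAPDH by ΔΔCt. Values given as fold of vehicle group, mean ± SEM, n = 6.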

[21] = target: T2, Bile acid receptor (Mus musculus); test: In vivo agonist activity at FXR in C57BL/6J mouse assessed as downregulation of CYP8B1 mRNA expression in liver at 30 mg/kg, po measured after 6 hrs by qRT-PCR analysis; type: functional, organism-based; in short: as §5

For `C/C(=N\OCc1cc(C)cc(C(=O)O)c1)c1ccc(OCc2c(-c3ccccc3OC(F)(F)F)noc2C2CC2)c(C)c1`, which EC50 (Bile acid receptor) is on record?
The EC50 was 523 nM.

Which EC50 (Bile acid receptor) does the source give for `C/C(=N\OCc1cc(C)cc(C(=O)O)c1)c1ccc(OCc2c(-c3ccccc3OC(F)(F)F)noc2C2CC2)c(F)c1` here?
Its EC50 is 1340 nM.

With `COc1cc(/C(C)=N/OCc2cc(C)cc(C(=O)O)c2)ccc1OCc1c(-c2ccccc2OC(F)(F)F)noc1C1CC1` as the compound, how does the EC50 (Bile acid receptor) read?
The EC50 was over 1850 nM.

For `C/C(=N\OCc1cc(C(=O)O)ccc1C#N)c1ccc(OCc2c(-c3c(Cl)cccc3Cl)noc2C2CC2)cc1Cl`, which concentration at 8 h [1] is on record?
The concentration at 8 h was 341 ng/g.

What about the concentration at 8 h [2] of the same compound?
The concentration at 8 h was 7.8 ng/mL.

And the Activity [3]?
Its Activity is “Active”.

And the Emax at 5.5 h [4]?
The Emax at 5.5 h was 1.1%.

What about the EC50 (Bile acid receptor) of the same compound?
The EC50 was 45.2 nM.

And the concentration at 1.5 h [5]?
Its concentration at 1.5 h is 124 ng/mL.

And the concentration at 1.5 h [6]?
The concentration at 1.5 h was 4530 ng/g.

What about the EC50 [7] of the same compound?
The EC50 was over 100000 nM.

What about the Activity [8] of the same compound?
The Activity was “Dose-Dependent Effect”.

What about the concentration at 4 h [9] of the same compound?
Its concentration at 4 h is 2610 ng/g.

And the fold change (FC) [10]?
Its fold change (FC) is 5.

What about the Kp at 8 h [11] of the same compound?
The Kp at 8 h was 43.

What about the fold change (FC) [12] of the same compound?
Its fold change (FC) is 20.

What about the concentration at 4 h [13] of the same compound?
Its concentration at 4 h is 45.4 ng/mL.

What about the fold change (FC) [14] of the same compound?
The fold change (FC) was 2.

And the fold change (FC) [15]?
The fold change (FC) was over 40.

And the Kp at 1.5 h [16]?
Its Kp at 1.5 h is 37.

And the Kp at 4 h [17]?
The Kp at 4 h was 57.

And the Activity [18]?
Its Activity is “Active”.

And the Activity [19]?
The Activity was “Active”.

With `CC[C@H]1[C@@H](O)[C@@H]2[C@H](CC[C@]3(C)[C@@H]([C@H](C)CCC(=O)O)CC[C@@H]23)[C@@]2(C)CC[C@@H](O)C[C@@H]12` as the compound, how does the Activity [20] read?
The Activity was “Active”.

What about the Activity [8] of the same compound?
The Activity was “Dose-Dependent Effect”.

And the Activity [21]?
Its Activity is “Active”.

And the Activity [19]?
Its Activity is “Active”.

With `C/C(=N\OCc1ccc(C(=O)O)o1)c1ccc(OCc2c(-c3c(Cl)cccc3Cl)noc2C2CC2)cc1Cl` as the compound, how does the EC50 (Bile acid receptor) read?
The EC50 was 49.7 nM.

For `C/C(=N\OCc1ccccc1C(=O)O)c1ccc(OCc2c(-c3c(Cl)cccc3Cl)noc2C2CC2)cc1Cl`, which EC50 (Bile acid receptor) is on record?
Its EC50 is 75.4 nM.

For `C/C(=N\OCc1cncc(C(=O)O)c1)c1ccc(OCc2c(-c3ccccc3OC(F)(F)F)noc2C2CC2)c(C)c1`, which EC50 (Bile acid receptor) is on record?
The EC50 was 1830 nM.

With `C/C(=N\OCc1cccc(C(=O)O)c1)c1ccc(OCc2c(-c3c(Cl)cccc3Cl)noc2C2CC2)cc1Br` as the compound, how does the EC50 (Bile acid receptor) read?
The EC50 was 37.2 nM.

For `C/C(=N\OCc1ccc(C(=O)O)o1)c1ccc(OCc2c(-c3c(Cl)cccc3Cl)noc2C2CC2)cn1`, which EC50 (Bile acid receptor) is on record?
Its EC50 is 1390 nM.

For `C/C(=N\OCc1cc(C(=O)O)ccc1C#N)c1ccc(OCc2c(-c3ccccc3OC(F)(F)F)noc2C2CC2)c(C)c1`, which EC50 (Bile acid receptor) is on record?
Its EC50 is 440 nM.
